From ChEMBL document CHEMBL1139673, “Factor VIIa inhibitors: gaining selectivity within the trypsin family” (Bioorg Med Chem Lett, 2006)

Legend:
[1] = species on record: Homo sapiens; experiment: Selectivity for factor 7a versus trypsin
In short: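 Apparent Ki (Morrison tight-binding fit) from two chromogenic assays, both at room temperature with substrate at Km and A405 monitored over time. FVIIa: 7 nM factor VII with 11 nM recombinant soluble human tissue factor in Tris pH 7.4, NaCl, 5.0 mM CaCl2, 1.5 mM EDTA, Tween 20, 10% DMSO; CH3SO2-D-CHA-But-Arg-pNA 500 µM. Trypsin: 10 nM, same buffer without CaCl2; Tosyl-Gly-Pro-Lys-pNA 25 µM.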

[2] = target: T1, Coagulation factor VII (Homo sapiens, UniProt P08709); experiment: Binding affinity to factor 7a
T1 sequence (P08709 whole entry): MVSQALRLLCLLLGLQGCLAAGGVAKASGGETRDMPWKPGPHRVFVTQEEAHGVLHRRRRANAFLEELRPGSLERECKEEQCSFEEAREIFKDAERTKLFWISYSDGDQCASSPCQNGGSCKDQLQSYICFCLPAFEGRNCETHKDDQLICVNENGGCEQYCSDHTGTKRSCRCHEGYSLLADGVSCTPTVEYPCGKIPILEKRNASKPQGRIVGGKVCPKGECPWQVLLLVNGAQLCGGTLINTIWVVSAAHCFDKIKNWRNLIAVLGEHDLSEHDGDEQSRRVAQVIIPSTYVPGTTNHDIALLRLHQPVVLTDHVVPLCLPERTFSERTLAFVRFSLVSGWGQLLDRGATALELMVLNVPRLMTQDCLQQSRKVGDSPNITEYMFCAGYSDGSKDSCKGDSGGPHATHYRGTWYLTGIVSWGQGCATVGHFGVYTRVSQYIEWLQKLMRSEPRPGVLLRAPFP

SMILES | Selectivity ratio [1] | Ki [2] [nM]
CC(C)c1cccc(-c2cc(C(CC(=O)O)C(=O)O)cc(-c3nc4cc(C(=N)N)ccc4[nH]3)c2O)c1 (stereo unspecified) | 40 | –
N=C(N)c1ccc2[nH]c(-c3cc(C(CC(=O)O)C(=O)O)cc(-c4ccccc4N)c3O)nc2c1 (stereo unspecified) | 41 | –
N=C(N)c1ccc2[nH]c(-c3cc(C(CC(=O)O)C(=O)O)cc(-c4cccc(CO)c4)c3O)nc2c1 (stereo unspecified) | 216 | –
COc1ccc(C#N)cc1-c1cc(C(CC(=O)O)C(=O)O)cc(-c2nc3cc(C(=N)N)ccc3[nH]2)c1O (stereo unspecified) | 54 | 280
N=C(N)c1ccc2[nH]c(-c3cc(C(CC(=O)O)C(=O)O)cc(-c4cc(F)cc(F)c4)c3O)nc2c1 (stereo unspecified) | 115 | –
Cc1ccc(-c2cc(C(CC(=O)O)C(=O)O)cc(-c3nc4ccc(C(=N)N)cc4[nH]3)c2O)cc1 (stereo unspecified) | – | 420
N=C(N)c1ccc2[nH]c(-c3cc(C(CC(=O)O)C(=O)O)cc(-c4cccc(OC(F)F)c4)c3O)nc2c1 (stereo unspecified) | 51 | 120
N=C(N)c1ccc2[nH]c(-c3cc(C(CC(=O)O)C(=O)O)cc(-c4cccc([N+](=O)[O-])c4)c3O)nc2c1 (stereo unspecified) | 268 | –
N=C(N)c1ccc2[nH]c(-c3cc(C(CC(=O)O)C(=O)O)cc(-c4cccc(Cl)c4Cl)c3O)nc2c1 (stereo unspecified) | 44 | –
COc1ccc(F)cc1-c1cc(C(CC(=O)O)C(=O)O)cc(-c2nc3cc(C(=N)N)ccc3[nH]2)c1O (stereo unspecified) | 52 | 330
N=C(N)c1ccc2[nH]c(-c3cc(C(CC(=O)O)C(=O)O)cc(-c4ccccc4CO)c3O)nc2c1 (stereo unspecified) | 16 | 730
CC(=O)Nc1cccc(-c2cc(C(CC(=O)O)C(=O)O)cc(-c3nc4cc(C(=N)N)ccc4[nH]3)c2O)c1 (stereo unspecified) | 118 | –
N=C(N)c1ccc2nc(-c3cc(C(CC(=O)O)C(=O)O)cc(-c4cccc(Cl)c4Cl)c3O)[nH]c2c1 (stereo unspecified) | – | 270
N=C(N)c1ccc2[nH]c(-c3cc(C(CC(=O)O)C(=O)O)cc(-c4ccc(Cl)cc4)c3O)nc2c1 (stereo unspecified) | 2 | –
N=C(N)c1ccc2[nH]c(-c3cc(C(CC(=O)O)C(=O)O)cc(-c4cccc(CN)c4)c3O)nc2c1 (stereo unspecified) | 18 | 780
COc1ccc(-c2cc(C(CC(=O)O)C(=O)O)cc(-c3nc4cc(C(=N)N)ccc4[nH]3)c2O)cc1 (stereo unspecified) | 1 | 2250
N=C(N)c1ccc2[nH]c(-c3cc(C(CC(=O)O)C(=O)O)cc(-c4cccc(O)c4)c3O)nc2c1 (stereo unspecified) | 99 | 88

SMILES | Selectivity ratio [1] | Ki [2] [nM]
N=C(N)c1ccc2nc(-c3cc(C(CC(=O)O)C(=O)O)cc(-c4ccc(Cl)cc4)c3O)[nH]c2c1 (stereo unspecified) | – | 440
N=C(N)c1ccc2nc(-c3cc(C(CC(=O)O)C(=O)O)cc(-c4ccccc4N)c3O)[nH]c2c1 (stereo unspecified) | – | 420
CC(=O)Nc1cccc(-c2cc(C(CC(=O)O)C(=O)O)cc(-c3nc4ccc(C(=N)N)cc4[nH]3)c2O)c1 (stereo unspecified) | – | 110
Cc1cccc(-c2cc(C(CC(=O)O)C(=O)O)cc(-c3nc4cc(C(=N)N)ccc4[nH]3)c2O)c1 (stereo unspecified) | 108 | –
N=C(N)c1ccc2[nH]c(-c3cc(C(CC(=O)O)C(=O)O)cc(-c4ccc(O)cc4)c3O)nc2c1 (stereo unspecified) | 10 | 880
N=C(N)c1ccc2[nH]c(-c3cc(C(CC(=O)O)C(=O)O)cc(-c4cc(F)ccc4O)c3O)nc2c1 (stereo unspecified) | 4400 | –
N=C(N)c1ccc2[nH]c(-c3cc(C(CC(=O)O)C(=O)O)cc(-c4ccccc4[N+](=O)[O-])c3O)nc2c1 (stereo unspecified) | 25 | –
N=C(N)c1ccc2nc(-c3cc(C(CC(=O)O)C(=O)O)cc(-c4ccc(F)c(Cl)c4)c3O)[nH]c2c1 (stereo unspecified) | – | 130
N=C(N)c1ccc2[nH]c(-c3cc(C(CC(=O)O)C(=O)O)cc(-c4cc(Cl)cc(Cl)c4)c3O)nc2c1 (stereo unspecified) | 98 | –
N=C(N)c1ccc2[nH]c(-c3cc(C(CC(=O)O)C(=O)O)cc(-c4cc(Cl)cc(Cl)c4Cl)c3O)nc2c1 (stereo unspecified) | 39 | 210
N=C(N)c1ccc2[nH]c(-c3cc(C(CC(=O)O)C(=O)O)cc(-c4ccc(F)c(Cl)c4)c3O)nc2c1 (stereo unspecified) | 34 | –
N=C(N)c1ccc2[nH]c(-c3cc(C(CC(=O)O)C(=O)O)ccc3O)nc2c1 (stereo unspecified) | 1 | 6400
Cc1ccc(-c2cc(C(CC(=O)O)C(=O)O)cc(-c3nc4cc(C(=N)N)ccc4[nH]3)c2O)cc1 (stereo unspecified) | 8 | –
N=C(N)c1ccc2[nH]c(-c3cc(C(CC(=O)O)C(=O)O)cc(-c4cccnc4)c3O)nc2c1 (stereo unspecified) | 31 | 550
N=C(N)c1ccc2[nH]c(-c3cc(C(CC(=O)O)C(=O)O)cc(-c4cc(Cl)ccc4Cl)c3O)nc2c1 (stereo unspecified) | 35 | 250
Cc1ccccc1-c1cc(C(CC(=O)O)C(=O)O)cc(-c2nc3cc(C(=N)N)ccc3[nH]2)c1O (stereo unspecified) | 16 | 500
CC(C)(C)c1ccc(-c2cc(C(CC(=O)O)C(=O)O)cc(-c3nc4cc(C(=N)N)ccc4[nH]3)c2O)cc1 (stereo unspecified) | 1 | 16000

The remaining compounds from weak to strong by Ki [2], led by results:

Selectivity ratio [1] | Ki [2] [nM] | SMILES
71 | 77 | N#Cc1cccc(-c2cc(C(CC(=O)O)C(=O)O)cc(-c3nc4cc(C(=N)N)ccc4[nH]3)c2O)c1 (stereo unspecified)
– | 76 | CC(C)c1cccc(-c2cc(C(CC(=O)O)C(=O)O)cc(-c3nc4ccc(C(=N)N)cc4[nH]3)c2O)c1 (stereo unspecified)
91 | 74 | N=C(N)c1ccc2[nH]c(-c3cc(C(CC(=O)O)C(=O)O)cc(-c4ccccc4)c3O)nc2c1 (stereo unspecified)
– | 68 | N=C(N)c1ccc2nc(-c3cc(C(CC(=O)O)C(=O)O)cc(-c4cc(F)cc(F)c4)c3O)[nH]c2c1 (stereo unspecified)
59 | 66 | N=C(N)c1ccc2[nH]c(-c3cc(C(CC(=O)O)C(=O)O)cc(-c4cccc(Cl)c4)c3O)nc2c1 (stereo unspecified)
103 | 64 | N=C(N)c1ccc2[nH]c(-c3cc(C(CC(=O)O)C(=O)O)cc(-c4ccccc4CS)c3O)nc2c1 (stereo unspecified)
102 | 54 | Cc1cccc(NC(=O)Cc2cc(C(CC(=O)O)C(=O)O)cc(-c3nc4cc(C(=N)N)ccc4[nH]3)c2O)c1 (stereo unspecified)
– | 38 | Cc1cccc(-c2cc(C(CC(=O)O)C(=O)O)cc(-c3nc4ccc(C(=N)N)cc4[nH]3)c2O)c1 (stereo unspecified)
250 | 36 | N=C(N)c1ccc2[nH]c(-c3cc(C(CC(=O)O)C(=O)O)cc(-c4cccc(N)c4)c3O)nc2c1 (stereo unspecified)
197 | 33 | CC(=O)c1cccc(-c2cc(C(CC(=O)O)C(=O)O)cc(-c3nc4cc(C(=N)N)ccc4[nH]3)c2O)c1 (stereo unspecified)
1080 | 29 | Cc1cc(C)cc(-c2cc(C(CC(=O)O)C(=O)O)cc(-c3nc4cc(C(=N)N)ccc4[nH]3)c2O)c1 (stereo unspecified)
– | 27 | N=C(N)c1ccc2nc(-c3cc(C(CC(=O)O)C(=O)O)cc(-c4cc(Cl)cc(Cl)c4)c3O)[nH]c2c1 (stereo unspecified)
192 | 25 | N=C(N)c1ccc2[nH]c(-c3cc(C(CC(=O)O)C(=O)O)cc(-c4c(O)cc(Cl)cc4Cl)c3O)nc2c1 (stereo unspecified)
– | 22 | N=C(N)c1ccc2nc(-c3cc(C(CC(=O)O)C(=O)O)cc(-c4ccccc4[N+](=O)[O-])c3O)[nH]c2c1 (stereo unspecified)
– | 21 | N=C(N)c1ccc2nc(-c3cc(C(CC(=O)O)C(=O)O)cc(-c4cccc(CO)c4)c3O)[nH]c2c1 (stereo unspecified)
421 | 14 | N=C(N)c1ccc2[nH]c(-c3cc(C(CC(=O)O)C(=O)O)cc(-c4cc(Cl)cc(Cl)c4O)c3O)nc2c1 (stereo unspecified)
1080 | 13 | N=C(N)c1ccc2[nH]c(-c3cc(C(CC(=O)O)C(=O)O)cc(-c4ccccc4O)c3O)nc2c1 (stereo unspecified)
2960 | 12 | N#Cc1ccc(O)c(-c2cc(C(CC(=O)O)C(=O)O)cc(-c3nc4cc(C(=N)N)ccc4[nH]3)c2O)c1 (stereo unspecified)
1790 | 10 | N=C(N)c1ccc2[nH]c(-c3cc(C(CC(=O)O)C(=O)O)cc(-c4cc(N)ccc4O)c3O)nc2c1 (stereo unspecified)
398 | 9 | N=C(N)c1ccc2[nH]c(-c3cc(C(CC(=O)O)C(=O)O)cc(-c4cc(Cl)cc(Br)c4O)c3O)nc2c1 (stereo unspecified)
8500 | 6 | N=C(N)c1ccc2[nH]c(-c3cc(C(CC(=O)O)C(=O)O)cc(-c4cc([N+](=O)[O-])ccc4O)c3O)nc2c1 (stereo unspecified)
2500 | 5.4 | N=C(N)c1ccc2[nH]c(-c3cc(C(CC(=O)O)C(=O)O)cc(-c4cc(Cl)ccc4O)c3O)nc2c1 (stereo unspecified)
